From ChEMBL document CHEMBL4311941, “Development of Multifunctional Histone Deacetylase 6 Degraders with Potent Antimyeloma Activity” (J Med Chem, 2019)
Active and inactive are the calls of the source. No cut-off for these calls is given here.

Columns and labels:
[1] = molecular target: T1, Protein cereblon/Zinc finger protein Aiolos (Homo sapiens) (UniProt Q96SW2+Q9UKT9); test: Protac activity at CRBN/IKZF3 in human MM1S cells assessed as IKZF3 degradation measured after 6 hrs by Western blot analysis; assay type: cell-based
T1 sequence (Q96SW2 whole entry, looked up): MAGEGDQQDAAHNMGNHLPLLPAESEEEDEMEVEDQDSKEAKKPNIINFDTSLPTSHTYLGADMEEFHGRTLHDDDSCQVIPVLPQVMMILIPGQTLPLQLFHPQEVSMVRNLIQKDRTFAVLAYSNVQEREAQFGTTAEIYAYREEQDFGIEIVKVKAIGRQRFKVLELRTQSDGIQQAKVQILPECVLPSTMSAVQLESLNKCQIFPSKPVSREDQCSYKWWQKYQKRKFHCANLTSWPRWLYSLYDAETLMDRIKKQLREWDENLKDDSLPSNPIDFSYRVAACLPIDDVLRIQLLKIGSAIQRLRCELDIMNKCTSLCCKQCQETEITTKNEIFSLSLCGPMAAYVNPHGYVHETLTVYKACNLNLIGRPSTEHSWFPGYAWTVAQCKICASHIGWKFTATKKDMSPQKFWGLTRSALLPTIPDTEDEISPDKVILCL
T1 sequence (Q9UKT9 whole entry, looked up): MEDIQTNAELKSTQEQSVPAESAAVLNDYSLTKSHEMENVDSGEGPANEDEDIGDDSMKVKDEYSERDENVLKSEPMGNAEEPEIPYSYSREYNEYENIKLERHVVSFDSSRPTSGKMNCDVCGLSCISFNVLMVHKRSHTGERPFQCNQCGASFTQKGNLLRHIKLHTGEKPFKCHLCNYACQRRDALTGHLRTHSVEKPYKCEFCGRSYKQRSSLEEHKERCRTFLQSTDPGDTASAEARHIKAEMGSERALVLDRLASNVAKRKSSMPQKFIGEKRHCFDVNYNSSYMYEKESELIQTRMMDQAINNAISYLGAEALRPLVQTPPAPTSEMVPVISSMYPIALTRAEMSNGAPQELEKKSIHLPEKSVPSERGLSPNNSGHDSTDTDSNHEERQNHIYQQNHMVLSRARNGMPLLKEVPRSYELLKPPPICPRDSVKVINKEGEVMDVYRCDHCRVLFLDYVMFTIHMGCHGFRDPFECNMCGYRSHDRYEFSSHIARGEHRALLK

[2] = molecular target: T2, Protein cereblon/Protein deacetylase HDAC6 (Homo sapiens, UniProt Q9UBN7+Q96SW2); test: Protac activity at CRBN/HDAC6 in human MM1S cells assessed as induction of alpha tubulin acetylation at 100 nM measured after 6 hrs in presence of proteasome inhibitor MG132 by Western blot analysis; assay type: cell-based
T2 sequence (Q96SW2 whole entry, looked up, one chain of several): as the sequence (Q96SW2 whole entry, looked up) above

[3] = molecular target: T2, Protein cereblon/Protein deacetylase HDAC6; test: Protac activity at CRBN/HDAC6 in human MM1S cells assessed as induction of alpha tubulin acetylation at 100 nM measured after 6 hrs in presence of proteasome inhibitor bortezomib by Western blot analysis; assay type: cell-based
[4] = molecular target: T1, Protein cereblon/Zinc finger protein Aiolos (Homo sapiens); test: Protac activity at CRBN/IKZF3 in human MM1S cells assessed as IKZF3 degradation at 100 nM measured after 6 hrs by Western blot analysis; assay type: cell-based
Procedure, shortened: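 Time course in MM1S cells (1 × 10^6 cells per well, seeded overnight) under 100 nM degrader. Whole-cell RIPA lysates analysed by 7.5−12% SDS-PAGE and PVDF immunoblot. Primary antibody at 4 °C overnight, HRP secondary 1 h, ECL detection with densitometry.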

[5] = molecular target: Protein cereblon/Histone deacetylase 1 (Homo sapiens) (UniProt Q13547+Q96SW2); test: Protac activity at CRBN/HDAC1 in human MM1S cells assessed as HDAC1 degradation at 100 nM measured after 6 hrs in presence of proteasome inhibitor bortezomib by Western blot analysis; assay type: cell-based
Sequence of Protein cereblon/Histone deacetylase 1 (Homo sapiens) (Q13547 whole entry, looked up): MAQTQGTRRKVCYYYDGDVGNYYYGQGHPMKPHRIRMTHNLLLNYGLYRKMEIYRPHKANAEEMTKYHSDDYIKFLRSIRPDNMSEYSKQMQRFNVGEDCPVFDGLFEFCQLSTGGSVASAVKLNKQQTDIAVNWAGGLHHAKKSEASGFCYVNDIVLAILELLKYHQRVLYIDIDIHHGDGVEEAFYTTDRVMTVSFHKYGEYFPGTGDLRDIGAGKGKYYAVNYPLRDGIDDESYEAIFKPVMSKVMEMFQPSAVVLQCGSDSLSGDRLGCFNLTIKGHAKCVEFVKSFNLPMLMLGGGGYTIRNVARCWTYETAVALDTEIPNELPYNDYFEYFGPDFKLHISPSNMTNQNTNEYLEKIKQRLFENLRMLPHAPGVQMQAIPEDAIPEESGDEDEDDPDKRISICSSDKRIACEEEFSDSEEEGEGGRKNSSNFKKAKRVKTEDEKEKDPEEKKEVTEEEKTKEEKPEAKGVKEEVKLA
Sequence of Protein cereblon/Histone deacetylase 1 (Homo sapiens) (Q96SW2 whole entry, looked up): as the sequence (Q96SW2 whole entry, looked up) above

[6] = molecular target: T2, Protein cereblon/Protein deacetylase HDAC6; test: Protac activity at CRBN/HDAC6 in human MM1S cells assessed as induction of alpha tubulin acetylation measured after 6 hrs by Western blot analysis; assay type: cell-based
[7] = molecular target: T2, Protein cereblon/Protein deacetylase HDAC6; test: Protac activity at CRBN/HDAC6 in human A431 cells assessed as HDAC6 degradation up to 10 uM incubated for 6 hrs by Western blot analysis; assay type: cell-based
[8] = molecular target: T3, Protein deacetylase HDAC6 (Homo sapiens, UniProt Q9UBN7); test: Inhibition of human N-terminal tagged human HDAC6 expressed in HEK293T/17 using Ac-Gly-Ala-[Ac-Lys]-AMC as substrate preincubated for 10 mins followed by substrate addition and measured after 15 mins by fluorescence assay
T3 sequence (Q9UBN7 whole entry): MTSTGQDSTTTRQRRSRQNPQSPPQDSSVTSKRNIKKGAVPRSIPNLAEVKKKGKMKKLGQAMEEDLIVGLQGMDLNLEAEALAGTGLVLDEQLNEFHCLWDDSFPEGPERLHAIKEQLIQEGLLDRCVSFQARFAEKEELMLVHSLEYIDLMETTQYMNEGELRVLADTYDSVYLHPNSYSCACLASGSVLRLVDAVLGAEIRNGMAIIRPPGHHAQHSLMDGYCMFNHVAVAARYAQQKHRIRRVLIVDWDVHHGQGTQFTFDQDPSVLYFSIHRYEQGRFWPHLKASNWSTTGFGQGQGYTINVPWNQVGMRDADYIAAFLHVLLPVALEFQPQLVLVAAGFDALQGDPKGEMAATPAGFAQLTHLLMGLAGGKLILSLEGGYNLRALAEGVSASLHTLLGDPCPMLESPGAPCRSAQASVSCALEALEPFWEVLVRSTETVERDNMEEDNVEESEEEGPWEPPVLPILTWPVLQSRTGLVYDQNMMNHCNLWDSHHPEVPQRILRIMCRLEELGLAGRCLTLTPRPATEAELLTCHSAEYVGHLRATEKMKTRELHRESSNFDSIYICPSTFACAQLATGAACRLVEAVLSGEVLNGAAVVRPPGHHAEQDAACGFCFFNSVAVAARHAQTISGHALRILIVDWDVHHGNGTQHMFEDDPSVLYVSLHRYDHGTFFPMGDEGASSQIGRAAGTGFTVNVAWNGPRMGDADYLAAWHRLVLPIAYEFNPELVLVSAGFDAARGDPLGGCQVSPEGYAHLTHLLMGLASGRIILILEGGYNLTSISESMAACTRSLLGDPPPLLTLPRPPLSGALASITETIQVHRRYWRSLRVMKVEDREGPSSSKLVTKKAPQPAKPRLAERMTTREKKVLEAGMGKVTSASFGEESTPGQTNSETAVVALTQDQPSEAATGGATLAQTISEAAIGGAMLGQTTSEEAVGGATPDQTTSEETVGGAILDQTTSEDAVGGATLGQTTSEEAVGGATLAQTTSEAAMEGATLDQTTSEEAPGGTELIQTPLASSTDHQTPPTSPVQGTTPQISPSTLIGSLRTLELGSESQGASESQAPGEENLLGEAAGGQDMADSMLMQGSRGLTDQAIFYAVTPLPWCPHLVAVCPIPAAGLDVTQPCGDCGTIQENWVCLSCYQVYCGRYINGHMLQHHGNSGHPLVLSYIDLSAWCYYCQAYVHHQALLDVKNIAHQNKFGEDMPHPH

[9] = molecular target: T4, Histone deacetylase 8 (Homo sapiens, UniProt Q9BY41); test: Inhibition of human N-terminal tagged human HDAC8 expressed in HEK293T/17 using Boc-[TFA-Lys]-AMC as substrate preincubated for 10 mins followed by substrate addition and measured after 60 mins by fluorescence assay
T4 sequence (Q9BY41 whole entry): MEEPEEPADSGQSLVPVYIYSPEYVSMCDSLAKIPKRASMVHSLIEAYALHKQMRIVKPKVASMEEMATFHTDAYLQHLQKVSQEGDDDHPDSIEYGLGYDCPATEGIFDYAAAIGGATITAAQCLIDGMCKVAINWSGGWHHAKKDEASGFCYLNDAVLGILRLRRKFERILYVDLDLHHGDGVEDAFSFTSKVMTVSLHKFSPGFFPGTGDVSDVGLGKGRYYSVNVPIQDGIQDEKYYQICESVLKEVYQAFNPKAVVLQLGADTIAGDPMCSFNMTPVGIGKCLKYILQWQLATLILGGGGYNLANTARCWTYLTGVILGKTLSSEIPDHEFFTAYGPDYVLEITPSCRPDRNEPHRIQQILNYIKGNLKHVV

[10] = molecular target: T1, Protein cereblon/Zinc finger protein Aiolos (Homo sapiens); test: Protac activity at CRBN/IKZF3 in human MM1S cells assessed as IKZF3 degradation at 100 nM measured after 6 hrs in presence of E3 ligase ligand pomalidomide by Western blot analysis; assay type: cell-based
Procedure, shortened: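 MM1S cells seeded at 1 × 10^6 per well overnight. Pretreated 1 h with pomalidomide, Next-A, MLN 4924 or DMSO, then given 100 nM degrader or DMSO for 6 h. Lysed in RIPA with protease inhibitors, 10−40 μg protein run on SDS-PAGE and transferred to PVDF. Blots probed for IKZF1/IKZF3, detected by ECL and quantified by densitometry.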

Activity [1]: Dose-dependent effect
Activity [2]: inactive
Activity [3]: inactive
Activity [4]: Active
Activity [5]: inactive
Activity [6]: Dose-dependent effect
Activity [7]: Active
IC50 [8]: 8.7 nM
IC50 [9]: 300 to 30000 nM
Activity [10]: Active
SMILES: CCCCN(Cc1ccc(C(=O)NO)cc1)C(=O)Nc1ccc(OCCCCCn2cc(CNc3cccc4c3C(=O)N(C3CCC(=O)NC3=O)C4=O)nn2)cc1 (stereo not given)
